Article PMC2957851 (ACS Chemical Neuroscience, 2010)
“Also recorded” adds a separate entry of the source. Values belong to the compound of their own block, whether it stands above or below them.

What was measured:
rmGlu5 = details: CHO or HEK293 cells expressing rmGlu5; cited from earlier work
A809V/rmGlu5 = A809V/rmGlu5 (Rattus norvegicus, UniProt P31424, A809V); type: cell-based; details: VU0357121 at 1 μM; transiently transfected HEK293
Method in brief: (§1)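 HEK293 cells were transiently transfected with mutant rat mGlu5 cDNA using FuGENE 6, plated the next day and assayed the following day. Cells were Fluo4-AM loaded in HBSS/HEPES/probenecid at pH 7.4. Vehicle or a fixed 1 μM PAM was added, then increasing glutamate. Calcium fluorescence was read for 160 s. Glutamate concentration–response curves were fitted by nonlinear regression to compare EC50 values.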

F585I/rmGlu5 = F585I/rmGlu5 (Rattus norvegicus, UniProt P31424, F585I); type: cell-based; details: VU0357121 at 1 μM; transiently transfected HEK293
Sequence of F585I/rmGlu5 (P31424 21-1203 F585I): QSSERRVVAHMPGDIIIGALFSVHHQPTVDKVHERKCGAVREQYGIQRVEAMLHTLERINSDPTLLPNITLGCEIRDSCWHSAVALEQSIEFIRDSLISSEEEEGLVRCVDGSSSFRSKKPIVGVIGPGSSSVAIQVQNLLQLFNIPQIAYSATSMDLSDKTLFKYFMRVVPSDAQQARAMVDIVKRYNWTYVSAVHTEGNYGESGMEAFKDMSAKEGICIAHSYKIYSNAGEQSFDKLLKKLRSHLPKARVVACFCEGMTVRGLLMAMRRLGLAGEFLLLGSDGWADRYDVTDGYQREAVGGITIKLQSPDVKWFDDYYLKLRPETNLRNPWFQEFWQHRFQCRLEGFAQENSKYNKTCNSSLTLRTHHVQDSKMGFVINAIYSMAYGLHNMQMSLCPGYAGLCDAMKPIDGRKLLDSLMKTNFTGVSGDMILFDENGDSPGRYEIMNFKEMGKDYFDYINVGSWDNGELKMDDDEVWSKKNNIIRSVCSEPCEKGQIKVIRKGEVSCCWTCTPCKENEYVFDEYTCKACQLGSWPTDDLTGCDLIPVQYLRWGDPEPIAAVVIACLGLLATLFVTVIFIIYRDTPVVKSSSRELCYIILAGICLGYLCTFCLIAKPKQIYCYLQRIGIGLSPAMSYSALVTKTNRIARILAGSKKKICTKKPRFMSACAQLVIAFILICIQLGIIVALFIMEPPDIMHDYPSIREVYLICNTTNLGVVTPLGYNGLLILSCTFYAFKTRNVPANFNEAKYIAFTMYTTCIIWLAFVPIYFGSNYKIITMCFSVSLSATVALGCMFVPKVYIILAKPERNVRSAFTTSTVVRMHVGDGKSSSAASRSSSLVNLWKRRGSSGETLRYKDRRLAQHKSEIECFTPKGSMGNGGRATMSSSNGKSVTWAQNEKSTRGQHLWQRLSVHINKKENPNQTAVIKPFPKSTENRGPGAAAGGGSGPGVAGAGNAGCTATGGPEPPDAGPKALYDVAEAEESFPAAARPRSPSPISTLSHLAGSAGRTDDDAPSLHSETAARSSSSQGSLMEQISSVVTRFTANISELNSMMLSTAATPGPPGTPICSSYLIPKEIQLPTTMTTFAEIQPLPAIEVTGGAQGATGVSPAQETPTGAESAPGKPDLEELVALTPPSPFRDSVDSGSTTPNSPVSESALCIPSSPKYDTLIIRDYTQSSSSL
Method in brief: as §1

rat mGlu5 [1] = biological target: T1, rat mGlu5 (Rattus norvegicus, UniProt P31424); test: Antagonist; type: cell-based; details: 10 μM test compound
T1 sequence (P31424 21-1203): as the sequence (P31424 21-1203 F585I) above, with I565F counted along it
Method in brief: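 HEK293 cells stably expressing rat mGlu5 were plated in glutamate/glutamine-free medium 24 h ahead. Cells were loaded with 2 μM Fluo4-AM in HBSS with 2.5 mM probenecid and 20 mM HEPES, pH 7.4, for 45 min at 37 °C. Vehicle or 10 μM test compound went in at 19 s, then ~EC80 glutamate at 109 s. Fluorescence was read for 160 s and normalized to the 100 μM glutamate maximum. Three experiments were run in triplicate, mean ± SEM.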

rat mGlu5 [2] = biological target: T1, rat mGlu5; type: cell-based
Method in brief: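 Rat mGlu5 HEK293 stable cells, plated at 30,000/well in glutamate/glutamine-free medium (dialysed FBS) ≥24 h. Loaded 45 min at 37 °C with 2 μM Fluo4-AM in HBSS, 20 mM HEPES, 2.5 mM probenecid, pH 7.4. Increasing test compound added at 19 s, EC20 glutamate at 109 s. Fluorescence read for 160 s. EC50 from curve fits.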

rat mGlu5 [3] = biological target: T1, rat mGlu5; test: Single-point PAM screen, potentiation of EC20 glutamate calcium response; type: cell-based; details: 1 μM test compound
Method in brief: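 HEK293 cells stably expressing rat mGlu5 were plated at 30,000/well in glutamate/glutamine-free medium about 24 h ahead. Cells were loaded with 2 μM Fluo4-AM for 45 min at 37 °C in HBSS/HEPES/probenecid (pH 7.4). Vehicle or 1 μM test compound was added at 19 s, then glutamate at EC20 at 109 s. Fluorescence recorded for 160 s.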

rat mGlu2 = rat mGlu2 (Rattus norvegicus, UniProt P31421); test: Selectivity fold-shift, GIRK thallium flux in HEK/GIRK cells; type: cell-based; details: 30 μM test compound
Sequence of rat mGlu2 (P31421 19-872): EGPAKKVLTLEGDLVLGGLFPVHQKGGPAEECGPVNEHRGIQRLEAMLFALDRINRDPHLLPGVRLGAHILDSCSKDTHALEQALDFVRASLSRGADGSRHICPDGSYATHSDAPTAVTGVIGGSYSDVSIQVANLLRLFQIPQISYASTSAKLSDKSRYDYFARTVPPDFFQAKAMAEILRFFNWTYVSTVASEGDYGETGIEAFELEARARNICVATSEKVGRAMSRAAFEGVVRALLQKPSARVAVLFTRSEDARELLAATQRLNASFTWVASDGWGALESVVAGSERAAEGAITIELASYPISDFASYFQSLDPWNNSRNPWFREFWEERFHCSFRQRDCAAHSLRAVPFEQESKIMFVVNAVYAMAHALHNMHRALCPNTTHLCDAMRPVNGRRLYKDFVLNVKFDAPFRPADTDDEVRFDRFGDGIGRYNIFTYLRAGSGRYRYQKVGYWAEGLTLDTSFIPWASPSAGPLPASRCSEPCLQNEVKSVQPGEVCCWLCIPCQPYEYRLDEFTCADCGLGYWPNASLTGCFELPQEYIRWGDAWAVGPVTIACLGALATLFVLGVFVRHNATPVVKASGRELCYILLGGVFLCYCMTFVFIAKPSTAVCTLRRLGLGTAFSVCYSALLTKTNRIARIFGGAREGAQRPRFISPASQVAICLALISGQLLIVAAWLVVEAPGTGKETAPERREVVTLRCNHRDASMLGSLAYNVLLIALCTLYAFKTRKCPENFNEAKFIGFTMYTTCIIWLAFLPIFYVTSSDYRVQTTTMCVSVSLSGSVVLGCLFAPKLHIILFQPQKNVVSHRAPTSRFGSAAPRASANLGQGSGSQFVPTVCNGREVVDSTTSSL
Method in brief: (§2)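 HEK cell lines expressing GIRK plus rat mGlu2, 3, 4, 7 or 8 or human mGlu6 were plated overnight at 37 °C. Cells were loaded with 1 μM Fluozin2-AM for 1 h at room temperature. Vehicle or 30 μM test compound was added, then varying glutamate 2.5 min later in thallium buffer (12 mM thallium sulfate). Glutamate curves were fitted by nonlinear regression. Three experiments were run in duplicate or triplicate, mean ± SEM.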

rat mGlu1 = rat mGlu1 (Rattus norvegicus, UniProt P23385); test: Selectivity fold-shift, calcium assay in HEK293 cells expressing mGlu1; type: cell-based; details: 30 μM test compound
Sequence of rat mGlu1 (P23385 19-1199): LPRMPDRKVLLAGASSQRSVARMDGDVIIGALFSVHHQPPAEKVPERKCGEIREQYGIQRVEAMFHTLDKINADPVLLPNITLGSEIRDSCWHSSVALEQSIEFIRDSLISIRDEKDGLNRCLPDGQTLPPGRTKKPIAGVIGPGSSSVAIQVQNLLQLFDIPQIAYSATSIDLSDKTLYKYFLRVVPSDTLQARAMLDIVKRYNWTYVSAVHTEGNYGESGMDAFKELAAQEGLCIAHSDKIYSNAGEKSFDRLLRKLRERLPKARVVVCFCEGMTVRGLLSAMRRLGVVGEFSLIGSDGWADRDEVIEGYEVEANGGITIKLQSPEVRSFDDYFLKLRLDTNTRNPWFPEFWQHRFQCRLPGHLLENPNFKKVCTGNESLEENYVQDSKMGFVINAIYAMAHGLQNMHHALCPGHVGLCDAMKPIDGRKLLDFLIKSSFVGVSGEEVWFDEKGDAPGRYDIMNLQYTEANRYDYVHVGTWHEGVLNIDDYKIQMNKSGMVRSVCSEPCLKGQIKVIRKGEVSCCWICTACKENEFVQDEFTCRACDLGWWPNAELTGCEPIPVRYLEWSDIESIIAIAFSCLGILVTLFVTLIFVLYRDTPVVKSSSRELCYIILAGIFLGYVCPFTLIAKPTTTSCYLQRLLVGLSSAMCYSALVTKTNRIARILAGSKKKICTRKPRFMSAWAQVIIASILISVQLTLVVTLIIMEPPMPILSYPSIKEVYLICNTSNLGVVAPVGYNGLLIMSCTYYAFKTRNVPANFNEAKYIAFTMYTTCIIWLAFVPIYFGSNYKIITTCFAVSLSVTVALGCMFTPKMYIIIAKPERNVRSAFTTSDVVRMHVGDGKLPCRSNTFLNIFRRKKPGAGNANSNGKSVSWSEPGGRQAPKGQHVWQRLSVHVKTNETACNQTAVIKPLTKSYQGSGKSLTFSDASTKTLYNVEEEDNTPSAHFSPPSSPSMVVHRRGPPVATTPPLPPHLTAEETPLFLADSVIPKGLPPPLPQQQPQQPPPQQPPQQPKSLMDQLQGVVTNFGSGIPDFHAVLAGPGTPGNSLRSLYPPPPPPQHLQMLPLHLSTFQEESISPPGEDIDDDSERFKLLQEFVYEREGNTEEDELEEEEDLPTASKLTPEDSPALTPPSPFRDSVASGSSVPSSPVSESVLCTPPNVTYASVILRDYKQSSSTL
Method in brief: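 HEK293 cells stably expressing rat mGlu1, handled as for mGlu5 cells: plated in glutamate/glutamine-free medium, loaded with 2 μM Fluo4-AM (45 min, 37 °C, pH 7.4, with probenecid). Vehicle or 30 μM test compound added, then increasing glutamate concentrations. Fluo-4 fluorescence read on FlexStation over 160 s. Concentration-response curves fit by nonlinear regression.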

rat mGlu8 = rat mGlu8 (Rattus norvegicus, UniProt P70579); test: Selectivity fold-shift, GIRK thallium flux in HEK/GIRK cells; type: cell-based; details: 30 μM test compound
Method in brief: as §2

rat mGlu3 = rat mGlu3 (Rattus norvegicus, UniProt P31422); test: as above; type: cell-based; details: 30 μM test compound
Method in brief: as §2

human mGlu6 = human mGlu6 (Homo sapiens, UniProt O15303); test: as above; type: cell-based; details: 30 μM test compound
Method in brief: as §2

rat mGlu4 = rat mGlu4 (Rattus norvegicus, UniProt P31423); test: as above; type: cell-based; details: 30 μM test compound
Sequence of rat mGlu4 (P31423 33-912): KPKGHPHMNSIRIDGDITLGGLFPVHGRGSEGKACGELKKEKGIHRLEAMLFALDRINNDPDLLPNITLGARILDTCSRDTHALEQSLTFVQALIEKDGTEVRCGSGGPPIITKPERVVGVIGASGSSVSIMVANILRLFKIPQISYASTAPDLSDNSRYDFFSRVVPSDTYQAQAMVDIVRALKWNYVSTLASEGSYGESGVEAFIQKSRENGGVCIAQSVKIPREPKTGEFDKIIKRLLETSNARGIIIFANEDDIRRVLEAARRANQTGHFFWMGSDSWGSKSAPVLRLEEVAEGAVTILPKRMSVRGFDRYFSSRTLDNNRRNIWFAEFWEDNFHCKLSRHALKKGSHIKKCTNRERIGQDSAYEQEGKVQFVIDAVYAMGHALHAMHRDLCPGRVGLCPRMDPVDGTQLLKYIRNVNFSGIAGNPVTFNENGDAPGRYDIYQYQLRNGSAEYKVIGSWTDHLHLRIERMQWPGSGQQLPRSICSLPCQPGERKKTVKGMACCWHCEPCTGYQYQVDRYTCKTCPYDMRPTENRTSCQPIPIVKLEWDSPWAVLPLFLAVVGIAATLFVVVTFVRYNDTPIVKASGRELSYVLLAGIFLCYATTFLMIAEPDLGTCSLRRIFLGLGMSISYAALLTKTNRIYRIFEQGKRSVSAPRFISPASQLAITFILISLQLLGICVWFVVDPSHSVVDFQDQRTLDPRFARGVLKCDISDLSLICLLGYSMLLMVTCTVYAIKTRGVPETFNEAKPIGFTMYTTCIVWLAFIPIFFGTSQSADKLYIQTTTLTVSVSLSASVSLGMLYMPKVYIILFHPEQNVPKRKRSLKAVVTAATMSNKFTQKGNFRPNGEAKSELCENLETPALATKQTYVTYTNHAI
Method in brief: as §2

rat mGlu7 = rat mGlu7 (Rattus norvegicus, UniProt P35400); test: as above; type: cell-based; details: 30 μM test compound
Sequence of rat mGlu7 (P35400 35-915): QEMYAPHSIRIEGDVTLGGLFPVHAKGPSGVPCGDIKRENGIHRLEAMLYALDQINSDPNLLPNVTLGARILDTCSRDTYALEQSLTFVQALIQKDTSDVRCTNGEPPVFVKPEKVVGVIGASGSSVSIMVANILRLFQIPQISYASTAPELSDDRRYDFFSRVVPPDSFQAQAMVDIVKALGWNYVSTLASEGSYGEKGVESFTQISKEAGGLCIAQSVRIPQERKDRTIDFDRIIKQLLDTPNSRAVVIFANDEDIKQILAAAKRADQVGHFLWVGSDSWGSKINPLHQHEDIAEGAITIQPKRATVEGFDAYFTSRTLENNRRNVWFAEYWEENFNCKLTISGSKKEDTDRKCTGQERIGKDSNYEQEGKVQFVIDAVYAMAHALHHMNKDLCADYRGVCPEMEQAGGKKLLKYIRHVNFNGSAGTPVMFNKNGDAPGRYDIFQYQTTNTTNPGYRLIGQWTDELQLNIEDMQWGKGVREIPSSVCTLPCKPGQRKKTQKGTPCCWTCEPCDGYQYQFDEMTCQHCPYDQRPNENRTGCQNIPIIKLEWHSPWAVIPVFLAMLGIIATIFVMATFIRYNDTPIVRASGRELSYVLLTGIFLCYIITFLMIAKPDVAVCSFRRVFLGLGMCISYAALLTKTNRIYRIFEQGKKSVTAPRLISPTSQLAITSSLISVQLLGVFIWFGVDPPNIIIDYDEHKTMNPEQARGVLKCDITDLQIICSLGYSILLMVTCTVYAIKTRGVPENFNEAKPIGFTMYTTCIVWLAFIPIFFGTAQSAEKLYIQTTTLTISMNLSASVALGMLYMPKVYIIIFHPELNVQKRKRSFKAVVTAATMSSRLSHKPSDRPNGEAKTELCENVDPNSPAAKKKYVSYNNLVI
Method in brief: as §2

rat mGlu5 [4] = biological target: T1, rat mGlu5; type: cell-based; details: VU0365396 30 μM, EC20 glutamate
rat mGlu5 [5] = biological target: T1, rat mGlu5; type: cell-based; details: 10 μM test compound with VU0357121 50 nM, EC20 glutamate
Method in brief: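 Same Fluo4 calcium-flux protocol in rat mGlu5 HEK293 cells. Test compound (10 μM) or vehicle co-applied with reference mGlu5 PAM (50 nM) from one 4× solution, followed by EC20 glutamate. Fluorescence recorded 160 s. Groups compared with EC20 + PAM + vehicle control by one-way ANOVA with Dunnett's test.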

Solubility in assay = type: physicochemical; details: above 30 μM in assay

Sequence of A809V/rmGlu5 (P31424 21-1203 A809V): as the sequence (P31424 21-1203 F585I) above, with I565F, A789V counted along it

Structure (SMILES): O=C(c1ccc(F)cc1)N1CCC[C@H](c2nc(-c3ccccn3)no2)C1 [(S)-FPOPM, (S)-(4-fluorophenyl)(3-(3-(pyridin-2-yl)-1,2,4-oxadiazol-5-yl)piperidin-1-yl)methanone]
intrinsic agonist activity at rmGlu5 (rmGlu5): have no effect on mGlu5 alone

Structure (SMILES): O=C(c1ccc(F)cc1)N1CCC[C@H](c2nc(-c3cccs3)no2)C1 [(S)-FTOPM, (S)-(4-fluorophenyl)(3-(3-(thiophen-2-yl)-1,2,4-oxadiazol-5-yl)piperidin-1-yl)methanone]
intrinsic agonist activity at rmGlu5 (rmGlu5): display intrinsic agonist activity at moderate to high concentrations

Structure (SMILES): N#Cc1cccc(C(=O)Nc2cc(-c3ccccc3)nn2-c2ccccc2)c1 [CDPPB, 3-cyano-N-(1,3-diphenyl-1H-pyrazol-5-yl)benzamide]
intrinsic agonist activity at rmGlu5 (rmGlu5): display intrinsic agonist activity at moderate to high concentrations

PAM response at the A809V/rmGlu5 mutant (A809V/rmGlu5): but not CPPHA is lost
PAM response at the F585I/rmGlu5 mutant (F585I/rmGlu5): is lost
Structure (SMILES): O=C(Nc1ccc(Cl)cc1CN1C(=O)c2ccccc2C1=O)c1ccccc1O [CPPHA, N-{4-chloro-2-[(1,3-dioxo-1,3-dihydro-2H-isoindol-2-yl)methyl]phenyl}-2-hydroxybenzamide]
intrinsic agonist activity at rmGlu5 (rmGlu5): have no effect on mGlu5 alone

inhibition of the effect of EC80 glutamate on mGlu5 (rat mGlu5 [1]): blockade
Structure (SMILES): Cc1cccc(C#Cc2ccccc2)n1 [MPEP, 2-methyl-6(phenylethynyl)pyridine, reference compound]

Structure (SMILES): CNc1ncc(C#Cc2ccccc2)cn1 [MPPA, N-methyl-5-(phenylethynyl)pyrimidin-2-amine]
intrinsic agonist activity at rmGlu5 (rmGlu5): have no effect on mGlu5 alone

EC50 (rat mGlu5 [2]): 1300 nM
Structure (SMILES): CCCOc1ccc(C(=O)Nc2ccc(Cl)cn2)cc1 [VU0001850, N-(5-chloropyridin-2-yl)-4-propoxybenzamide]
potentiation of response to suboptimal (EC20) glutamate (rat mGlu5 [3]): potentiated the response to glutamate at submicromolar concentrations

Structure (SMILES): CCCCOc1ccc(C(=O)Nc2ccccc2F)cc1 [VU0040237, 4-butoxy-N-(2-fluorophenyl)benzamide]
EC50 (rat mGlu5 [2]): 350 nM
potentiation of response to suboptimal (EC20) glutamate (rat mGlu5 [3]): potentiated the response to glutamate at submicromolar concentrations

Structure (SMILES): CCCCOc1ccc(C(=O)Nc2ccc(Cl)cn2)cc1 [VU0125936, 4-butoxy-N-(5-chloropyridin-2-yl)benzamide]
EC50 (rat mGlu5 [2]): 664 nM
potentiation of response to suboptimal (EC20) glutamate (rat mGlu5 [3]): potentiated the response to glutamate at submicromolar concentrations

Structure (SMILES): CCCCOc1ccc(C(=O)Nc2ccc(F)cc2F)cc1 [VU0357121, 4-butoxy-N-(2,4-difluorophenyl)benzamide]
modulation of agonist response (PAM activity) at mGlu2 (rat mGlu2): does not have PAM activity
effect on glutamate concentration-response curve at mGlu1 (rat mGlu1): weak inhibition of glutamate responses at mGlu1
modulation of agonist response (PAM activity) at mGlu8 (rat mGlu8): does not have PAM activity
modulation of agonist response (PAM activity) at mGlu3 (rat mGlu3): does not have PAM activity
inhibition of the effect of EC80 glutamate on mGlu5 (rat mGlu5 [1]): did not inhibit the effect of glutamate on mGlu5
PAM response at the A809V/rmGlu5 mutant (A809V/rmGlu5): inhibited the ability of VU0357121 to shift the glutamate concentration−response curve; also recorded: led to an inhibition of VU0357121 activity
increase in potency over the HTS hit (rat mGlu5 [2]; versus VU0040237): 10 fold
potentiation of response to suboptimal (EC20) glutamate (rat mGlu5 [3]): potentiated the response to glutamate at submicromolar concentrations
PAM response at the F585I/rmGlu5 mutant (F585I/rmGlu5): had no effect on its function
modulation of agonist response (PAM activity) at mGlu6 (human mGlu6): does not have PAM activity
modulation of agonist response (PAM activity) at mGlu4 (rat mGlu4): does not have PAM activity
modulation of agonist response (PAM activity) at mGlu7 (rat mGlu7): does not have PAM activity

Structure (SMILES): CCCCOc1ccc(C(=O)Nc2c(F)cccc2F)cc1 [VU0365396, 4-butoxy-N-(2,6-difluorophenyl)benzamide]
effect of VU0365396 on CPPHA-induced potentiation (rat mGlu5 [4]): had no effect on CPPHA-induced potentiation of mGlu5 responses; also recorded: has no effect on CPPHA activity
effect of VU0365396 on the VU0357121 CRC (rat mGlu5 [4]): induced a parallel rightward shift in the VU0357121 CRC; also recorded: induces a parallel rightward shift in the VU0357121 concentration−response curve
inhibition of VU0357121 PAM activity (rat mGlu5 [5]): caused the most robust inhibition; also recorded: induces the most robust inhibition of VU0357121 effects
solubility (Solubility in assay): limitations with solubility precluded studies with higher concentrations

PAM response at the A809V/rmGlu5 mutant (A809V/rmGlu5): is lost
PAM response at the F585I/rmGlu5 mutant (F585I/rmGlu5): but not VU29 is lost
Structure (SMILES): O=C(Nc1cc(-c2ccccc2)nn1-c1ccccc1)c1ccc([N+](=O)[O-])cc1 [VU-29, 4-nitro-N-(1,3-diphenyl-1H-pyrazol-5-yl)benzamide, reference compound]
